# According to ChEMBL document CHEMBL1124192, “Cyclopentenylcytosine. A carbocyclic nucleoside with antitumor and antiviral properties” (J Med Chem, 1988):
# “And” between values parts separate entries of the source, which are not always exact repeats. Identical values can stand only once.
# Experiments:
# [1] = tested on: Vesicular stomatitis virus; assay: Tested for inhibition of virus-induced cytopathogenic effect and cytotoxicity of compound against vesicular stomatitis RNA virus with indiana strain in L929 cell; format: functional
# [2] = Ratio of minimum drug concentration to ID50 of the compound (Indiana strain); format: ADME
# [3] = tested on: Vesicular stomatitis virus; assay: Inhibitory dose of compound required to inhibit cytopathogenic effects of vesicular stomatitis RNA virus with indiana strain in L929 cells; format: functional
# Human alphaherpesvirus 2 [4] = assay: Degree of inhibition of virus-induced cytopathogenic effect and the degree of cytotoxicity produced by compound against herpes simplex type-2 MS virus; format: functional
# Method in brief: (§1)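 Southern Research CPE inhibition test in Vero host cells. Confluent monolayers in 96-well plates received drug (minimum seven concentrations, cytotoxic to noncytotoxic) plus virus at 32 CCID50 per 0.1 mL, in triplicate, with cell, virus and drug-cytotoxicity controls. Incubated at 37 °C, 2% CO2. CPE scored microscopically at 3–4 days. VR = 0.1 × sum of CE-grade differences from virus control, halved for partially cytotoxic wells.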
# Human alphaherpesvirus 2 [5] = assay: Dose of compound required to inhibit the herpes simplex type-2 MS virus induced cytopathogenic effects; format: functional; conditions: read-out: ID50 (the source's name); method in brief: as §1
# Human alphaherpesvirus 1 [6] = assay: Degree of inhibition of virus-induced cytopathogenic effect and the degree of cytotoxicity produced by compound against herpes simplex type-1 virus E-377(TK+ ); format: functional; method in brief: as §1
# Human alphaherpesvirus 1 [7] = assay: Dose of compound required to inhibit the herpes simplex type-1 virusE-377(TK+ ) induced cytopathogenic effects; format: functional; conditions: read-out: ID50 (the source's name); method in brief: as §1
# [8] = tested on: unidentified influenza virus; assay: Tested for inhibition of virus-induced cytopathogenic effect and cytotoxicity of compound against influenza virus with A2/Aichi/2/68 strain in MDCK cell; format: functional
# [9] = Ratio of minimum drug concentration to ID50 of the compound(Adems strain); format: ADME
# [10] = tested on: unidentified influenza virus; assay: Inhibitory dose of compound required to inhibit cytopathogenic effects of influenza virus with A2/Aichi/2/68 strain in MDCK cells; format: functional; conditions: read-out: ID50 (the source's name)
# [11] = tested on: Japanese encephalitis virus; assay: Tested for inhibition of virus-induced cytopathogenic effect and cytotoxicity of compound against Japanese encephalitis virus with […] strain in vero cell; format: functional
# Punta Toro virus [12] = assay: Tested for inhibition of virus-induced cytopathogenic effect and cytotoxicity of compound against Punta toro virus with adames strain in vero cell; format: functional
# Punta Toro virus [13] = assay: Inhibitory dose of compound required to inhibit cytopathogenic effects of Punta toro virus with adames strain in vero cells; format: functional; conditions: read-out: ID50 (the source's name)
# [14] = tested on: Japanese encephalitis virus; assay: Inhibitory dose of compound required to inhibit cytopathogenic effects of Japanese encephalitis virus with […] strain in vero cells; format: functional; conditions: read-out: ID50 (the source's name)
# Yellow fever virus [15] = assay: Tested for inhibition of virus-induced cytopathogenic effect and cytotoxicity of compound against yellow fever (virus) with Asibi strain in vero cell; format: functional
# Yellow fever virus [16] = assay: Inhibitory dose of compound required to inhibit cytopathogenic effects yellow fever (virus) with Asibi strain in vero cell; format: functional; conditions: read-out: ID50 (the source's name)
# Human alphaherpesvirus 1 [17] = assay: Degree of inhibition of virus-induced cytopathogenic effect and the degree of cytotoxicity produced by compound against herpes simplex type-1 virus HF(TK- ); format: functional; method in brief: as §1
# Human alphaherpesvirus 1 [18] = assay: Dose of compound required to inhibit the herpes simplex type-1 virus HF(TK- )induced cytopathogenic effects; format: functional; method in brief: as §1
smiles,measurement,setting,value
Nc1nccc2c1ncn2[C@@H]1C[C@H](CO)[C@@H](O)[C@H]1O [3-DEAZAARISTEROMYCIN A],Virus rating,[1],2.1 and 3
same,Therapeutic index,[2],1.6
same,selectivity ratio,[2]; read-out: Therapeutic index,2.3
same,ID50,[3],4.3 µg/mL and 2 µg/mL
Nc1nc2c(ncn2COCCO)c(=O)[nH]1 [ACYCLOVIR],Virus rating,Human alphaherpesvirus 2 [4],4.5
same,IC50,Human alphaherpesvirus 2 [5],5.3 µg/mL
same,Virus rating,Human alphaherpesvirus 1 [6],6.7
same,IC50,Human alphaherpesvirus 1 [7],0.7 µg/mL
NC(=O)c1ncn([C@@H]2O[C@H](CO)[C@@H](O)[C@H]2O)n1 [RIBAVIRIN],Virus rating,[8],3.6
same,selectivity ratio,[9]; read-out: Therapeutic index,5
same,IC50,[10],18.7 µg/mL
same,Virus rating,[11],2.4
same,Virus rating,Punta Toro virus [12],1.8
same,IC50,Punta Toro virus [13],20.1 µg/mL
same,IC50,[14],3 µg/mL
c1c[se]cn1 [SELENAZOLE],selectivity ratio,[9]; read-out: Therapeutic ratio,1.8
same,Virus rating,Yellow fever virus [15],2.4
same,IC50,Yellow fever virus [16],0.6 µg/mL
Nc1ncnc2c1ncn2[C@@H]1O[C@H](CO)[C@@H](O)[C@@H]1O [VIDARABINE],Virus rating,Human alphaherpesvirus 2 [4],1.3
same,Virus rating,Human alphaherpesvirus 1 [17],3.3 and 2.9
same,IC50,Human alphaherpesvirus 2 [5],49.9 µg/mL
same,Virus rating,Human alphaherpesvirus 1 [6],1.8
same,ID50,Human alphaherpesvirus 1 [18],1.9 µg/mL
same,IC50,"Human alphaherpesvirus 1 [18]; Human alphaherpesvirus 1, read-out: ID50 (the source's name)",2.1 µg/mL
same,IC50,Human alphaherpesvirus 1 [7],13.6 µg/mL
